According to ChEMBL document CHEMBL2429727, “Syntheses, biological evaluation and SAR of ingenol mebutate analogues for treatment of actinic keratosis and non-melanoma skin cancer” (Bioorg Med Chem Lett, 2013):
The source made the active and inactive calls. The rule behind the calls is not given here.

How the values were obtained:
[1] = tested on: Keratinocyte; experiment: Induction of IL-8 release in human primary epidermal keratinocytes after 6 hrs by HTRF assay in presence of PKC inhibitor bisindolylmaleimide 1; assay type: functional, cell-based
[2] = Induction of oxidative burst in polymorphonuclear leukocytes (unknown origin) isolated from buffy coat after 40 mins by fluorescence assay; assay type: functional, cell-based
Procedure, shortened: (§1)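 PMN isolated and purified from fresh buffy coats, then incubated 40 min at ambient temperature with titrated compound (top concentration 10 µM) premixed with hydroethidine. Respiratory burst read as fluorescence in relative light units, emission 579 nm, excitation 485 nm. EC50 and Emax are expressed relative to the maximum effect of the ingenol mebutate reference.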

[3] = tested on: Keratinocyte; experiment: Induction of IL-8 release in human primary epidermal keratinocytes after 6 hrs by HTRF assay; assay type: functional, cell-based
[4] = tested on: Keratinocyte; experiment: Induction of TNFalpha release in human primary epidermal keratinocytes after 6 hrs in presence of PKC inhibitor bisindolylmaleimide 1; assay type: functional, cell-based
[5] = Induction of necrosis in human HeLa cells after 30 mins by resazurin assay; assay type: cell-based; conditions: read-out: LC50
Procedure, shortened: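 HeLa cells exposed to increasing ester concentrations up to 400 µM for 30 min at 37 °C. Remaining metabolic activity then read with a resazurin-based dye. LC50 is the concentration causing 50% loss of metabolic activity.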

[6] = Induction of oxidative burst in polymorphonuclear leukocytes (unknown origin) isolated from buffy coat at 10 uM after 40 mins by fluorescence assay in presence of PKC inhibitor bisindolylmaleimide 1; assay type: functional, cell-based
[7] = Chemical stability of the compound in aqueous buffer assessed as drug recovery after 16 hrs at pH 7.4 by HPLC analysis; assay type: physicochemical; conditions: read-out: Drug recovery
Procedure, shortened: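 DMSO stock diluted with pre-heated (37 °C) aqueous buffer pH 7.4 to at most 30% v/v organic content, then shaken. Held in the HPLC autosampler at 37 °C, first injected within 5 min, then injected repeatedly over 16 h. Recovery taken from the fall in compound peak area, UV detection normally at 270 nm.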

[8] = tested on: Keratinocyte; experiment: Induction of TNFalpha release in human primary epidermal keratinocytes after 6 hrs; assay type: functional, cell-based
Procedure, shortened: (§2)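 Human adult log-phase primary epidermal keratinocytes subcultured at 10,000 cells/well. Incubated with titrated compound for 6 h at 37 °C in humidified 95% air/5% CO2. Secreted cytokines quantified on 4-spot cytokine plates. EC50 is the concentration giving 50% of the maximum effect of the ingenol mebutate reference. Emax is maximal response relative to that reference.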

[9] = target: Protein kinase C delta type (Homo sapiens, UniProt Q05655); experiment: Activation of PKCdelta (unknown origin) using phosphatidylserine […]; conditions: read-out: EC50
Chain of Protein kinase C delta type (Q05655 whole entry): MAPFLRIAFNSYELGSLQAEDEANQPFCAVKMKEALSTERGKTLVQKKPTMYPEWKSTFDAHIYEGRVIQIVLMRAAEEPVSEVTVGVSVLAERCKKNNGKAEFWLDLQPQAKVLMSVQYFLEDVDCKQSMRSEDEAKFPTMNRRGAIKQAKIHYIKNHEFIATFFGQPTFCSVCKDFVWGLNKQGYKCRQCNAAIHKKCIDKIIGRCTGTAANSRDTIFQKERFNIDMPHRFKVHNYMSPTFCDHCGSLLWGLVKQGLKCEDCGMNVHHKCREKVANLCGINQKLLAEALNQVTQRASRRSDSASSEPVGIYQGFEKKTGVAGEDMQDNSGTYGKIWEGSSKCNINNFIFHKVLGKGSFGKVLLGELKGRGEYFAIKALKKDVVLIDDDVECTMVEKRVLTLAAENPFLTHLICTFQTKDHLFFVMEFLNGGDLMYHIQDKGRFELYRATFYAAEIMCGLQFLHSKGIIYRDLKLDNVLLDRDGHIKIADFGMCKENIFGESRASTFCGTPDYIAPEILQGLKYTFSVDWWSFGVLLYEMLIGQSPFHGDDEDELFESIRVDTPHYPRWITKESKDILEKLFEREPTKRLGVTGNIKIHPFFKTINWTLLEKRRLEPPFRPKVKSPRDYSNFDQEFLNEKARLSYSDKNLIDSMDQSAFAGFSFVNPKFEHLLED
Procedure, shortened: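 PKCdelta assayed in vitro by phosphorylation of a PKC peptide substrate, with 0.05 mg/mL phosphatidylserine and no diacylglycerol so stimulation could be seen. Compounds serially diluted at semilogarithmic intervals, twelve points from 10 µM. Reaction started by adding ATP.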

[10] = Dissociation constant, pKa of the compound; assay type: physicochemical
[11] = Induction of oxidative burst in polymorphonuclear leukocytes (unknown origin) isolated from buffy coat at 10 uM after 40 mins by fluorescence assay relative to ingenol mebutate; assay type: functional; procedure, shortened: as §1
[12] = tested on: Keratinocyte; experiment: Induction of IL-8 release in human primary epidermal keratinocytes after 6 hrs by HTRF assay relative to ingenol mebutate; assay type: functional
[13] = tested on: Keratinocyte; experiment: Induction of TNFalpha release in human primary epidermal keratinocytes after 6 hrs relative to ingenol mebutate; assay type: functional; procedure, shortened: as §2

SMILES	Activity [1]	EC50 [2] [nM]	EC50 [3] [nM]	Activity [4]	CC50 at 0.5 h [5] [nM]	Activity [6]	remaining at 16 h [7] [%]	EC50 [8] [nM]	EC50 [9] [nM]	pKa [10]	Emax at 10 µM [11] [%]	Emax [12] [%]	Emax [13] [%]
C/C=C(/C)C(=O)O[C@H]1C(C)=C[C@]23C(=O)[C@@H](C=C(CO)[C@@H](O)[C@]12O)[C@H]1[C@@H](C[C@H]3C)C1(C)C [INGENOL MEBUTATE]	inactive	8.7	10.3	inactive	230000	inactive	60	11.2	4.1	–	–	–	–
C/C=C(\C)C(=O)O[C@H]1C(C)=C[C@]23C(=O)[C@@H](C=C(CO)[C@@H](O)[C@]12O)[C@H]1[C@@H](C[C@H]3C)C1(C)C	–	7.5	112	–	237000	–	45	–	–	5.02	92	75	81
CCC(CC)C(=O)O[C@H]1C(C)=C[C@]23C(=O)[C@@H](C=C(CO)[C@@H](O)[C@]12O)[C@H]1[C@@H](C[C@H]3C)C1(C)C	–	6.3	43	–	86000	–	60	27	4.5	–	109	59	62
CC1=C[C@]23C(=O)[C@@H](C=C(CO)[C@@H](O)[C@]2(O)[C@H]1OC(=O)C(C)=C(C)C)[C@H]1[C@@H](C[C@H]3C)C1(C)C	–	5.9	8.6	–	174000	–	75	8	5.3	–	106	102	97
CO/N=C(\C(=O)O[C@H]1C(C)=C[C@]23C(=O)[C@@H](C=C(CO)[C@@H](O)[C@]12O)[C@H]1[C@@H](C[C@H]3C)C1(C)C)c1ccccc1	–	49	147	–	92000	–	68	1600	10.6	–	120	54	52
C/C=C(/C(=O)O[C@H]1C(C)=C[C@]23C(=O)[C@@H](C=C(CO)[C@@H](O)[C@]12O)[C@H]1[C@@H](C[C@H]3C)C1(C)C)c1ccccc1	–	7.4	3.8	–	103000	–	72	4.9	5.2	–	126	97	110
C/C=C(/C)C(=O)O	–	–	–	–	–	–	–	–	–	4.3	–	–	–
CCCCCCCCCCCCCCCC(=O)O[C@H]1C(C)=C[C@]23C(=O)[C@@H](C=C(CO)[C@@H](O)[C@]12O)[C@H]1[C@@H](C[C@H]3C)C1(C)C	–	28	7.3	–	400000	–	–	8.4	4.7	–	106	109	115
CC1=C[C@]23C(=O)[C@@H](C=C(CO)[C@@H](O)[C@]2(O)[C@H]1OC(=O)C1(C)CCCCC1)[C@H]1[C@@H](C[C@H]3C)C1(C)C	–	7.6	22	–	61000	–	70	13	2.9	–	127	52	62
